Data taken from ChEMBL document CHEMBL1287798, “3,5-disubstituted pyranone analogues of highly antifungally active furanones: conversion of biological effect from antifungal to cytostatic” (Bioorg Med Chem Lett, 2010).
Active and inactive are the calls of the source. The calls are words filed in the database; no cut-off is given here.

Legend:
[1] = test system: Candida tropicalis; assay: Antifungal activity against Candida tropicalis 156 by microdilution method; assay type: functional
[2] = test system: Nannizzia gypsea; assay: Antifungal activity against Microsporum gypseum by microdilution method; assay type: functional
[3] = test system: Nakaseomyces glabratus; assay: Antifungal activity against Candida glabrata 20/I by microdilution method; assay type: functional
[4] = test system: Aspergillus fumigatus; assay: Antifungal activity against Aspergillus fumigatus 231 by microdilution method; assay type: functional
[5] = test system: HT-29; assay: Growth inhibition of human HT-29 cells; assay type: functional, cell-based
[6] = test system: Clavispora lusitaniae; assay: Antifungal activity against Clavispora lusitaniae 2446/I by microdilution method
[7] = test system: HL-60; assay: Growth inhibition of human HL60 cells at 10 umol/L; assay type: functional, cell-based
Procedure, shortened: (§1)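 Single-concentration cytostatic screen at 10 µmol L⁻¹ on mouse lymphocytic leukemia L1210 (ATCC CCL 219), human acute lymphoblastic leukemia CCRF-CEM T lymphoblastoid cells (ATCC CCL 119), human promyelocytic leukemia HL-60 (ATCC CCL 240) and human cervix carcinoma HeLa S3 (ATCC CCL 2.2).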

[8] = test system: Trichophyton mentagrophytes; assay: Antifungal activity against Trichophyton mentagrophytes 445 by microdilution method; assay type: functional
[9] = test system: Pichia kudriavzevii; assay: Antifungal activity against Candida krusei E28 by microdilution method; assay type: functional
[10] = test system: Candida albicans; assay: Antifungal activity against Candida albicans ATCC 44859 by microdilution method; assay type: functional
[11] = test system: Trichosporon beigelii; assay: Antifungal activity against Trichosporon beigelii 1188 by microdilution method; assay type: functional
[12] = test system: L1210; assay: Growth inhibition of mouse L1210 cells at 10 umol/L; assay type: functional, cell-based; procedure, shortened: as §1
[13] = test system: Candida albicans; assay: Antifungal activity against Candida albicans ATCC 90028 by microdilution method; assay type: functional
[14] = test system: Candida parapsilosis; assay: Antifungal activity against Candida parapsilosis ATCC 22019 by microdilution method; assay type: functional; settings: Lodderomyces parapsilosis
[15] = test system: Lichtheimia corymbifera; assay: Antifungal activity against Absidia corymbifera 272 by microdilution method; assay type: functional
[16] = test system: Pichia kudriavzevii; assay: Antifungal activity against Candida krusei ATCC 6258 by microdilution method; assay type: functional
[17] = test system: HeLa S3; assay: Growth inhibition of human HeLaS3 cells at 10 umol/L; assay type: functional, cell-based; procedure, shortened: as §1
[18] = test system: CCRF-CEM; assay: Growth inhibition of human CCRF-CEM cells at 10 umol/L; assay type: functional, cell-based; procedure, shortened: as §1
[19] = test system: L1210; assay: Growth inhibition of mouse L1210 cells; assay type: functional, cell-based

| MIC [1] | MIC [2] | MIC [3] | MIC [4] | IC50 [5] | MIC [6] | MIC [8] | MIC [9] | MIC [10] | MIC [11] | MIC [13] | MIC [14] | MIC [15] | MIC [16] | IC50 [19] | Compound | inhibition [7] | inhibition [12] | inhibition [17] | inhibition [18] |
| --- | --- | --- | --- | --- | --- | --- | --- | --- | --- | --- | --- | --- | --- | --- | --- | --- | --- | --- | --- |
| ≥ 62.5 µM | ≥ 62.5 µM | ≥ 62.5 µM | ≥ 62.5 µM | 2.93 µM | ≥ 62.5 µM | ≥ 62.5 µM | ≥ 62.5 µM | ≥ 62.5 µM | ≥ 62.5 µM | ≥ 62.5 µM | ≥ 62.5 µM | ≥ 62.5 µM | ≥ 62.5 µM | – | O=C1OCC(COC(=O)c2ccccc2)C=C1c1ccc(Cl)cc1 (stereo unspecified) | inactive | inactive | – | – |
| – | – | – | – | – | – | – | – | – | – | – | – | – | – | – | O=C1OCC(CO)C=C1c1ccc(Cl)c(Cl)c1 (stereo unspecified) | inactive | inactive | inactive | inactive |
| ≥ 62.5 µM | ≥ 62.5 µM | ≥ 62.5 µM | ≥ 62.5 µM | – | ≥ 62.5 µM | ≥ 62.5 µM | ≥ 62.5 µM | ≥ 62.5 µM | ≥ 62.5 µM | ≥ 62.5 µM | ≥ 62.5 µM | ≥ 62.5 µM | ≥ 62.5 µM | – | CC(=O)OCC1C=C(c2cccc(Cl)c2)C(=O)OC1 (stereo unspecified) | – | – | – | – |
| ≥ 62.5 µM | ≥ 62.5 µM | ≥ 62.5 µM | ≥ 62.5 µM | – | ≥ 62.5 µM | ≥ 62.5 µM | ≥ 62.5 µM | ≥ 62.5 µM | ≥ 62.5 µM | ≥ 62.5 µM | ≥ 62.5 µM | ≥ 62.5 µM | ≥ 62.5 µM | – | COc1ccc(C2=CC(COC(C)=O)COC2=O)cc1 (stereo unspecified) | – | – | – | – |
| ≥ 62.5 µM | ≥ 62.5 µM | ≥ 62.5 µM | ≥ 62.5 µM | – | ≥ 62.5 µM | ≥ 62.5 µM | ≥ 62.5 µM | ≥ 62.5 µM | ≥ 62.5 µM | ≥ 62.5 µM | ≥ 62.5 µM | ≥ 62.5 µM | ≥ 62.5 µM | – | O=C1OCC(COC(=O)c2ccccc2)C=C1c1cccc(Cl)c1 (stereo unspecified) | – | – | – | – |
| ≥ 62.5 µM | ≥ 62.5 µM | ≥ 62.5 µM | ≥ 62.5 µM | – | ≥ 62.5 µM | ≥ 62.5 µM | ≥ 62.5 µM | ≥ 62.5 µM | ≥ 62.5 µM | ≥ 62.5 µM | ≥ 62.5 µM | ≥ 62.5 µM | ≥ 62.5 µM | – | CC(C)(C)C(=O)OCC1C=C(c2ccc(Cl)c(Cl)c2)C(=O)OC1 (stereo unspecified) | – | – | – | – |
| ≥ 62.5 µM | ≥ 62.5 µM | ≥ 62.5 µM | ≥ 62.5 µM | – | ≥ 62.5 µM | ≥ 62.5 µM | ≥ 62.5 µM | ≥ 62.5 µM | ≥ 62.5 µM | ≥ 62.5 µM | ≥ 62.5 µM | ≥ 62.5 µM | ≥ 62.5 µM | – | COc1ccc(C2=CC(COC(=O)C(C)(C)C)COC2=O)cc1 (stereo unspecified) | – | – | – | – |
| ≥ 62.5 µM | ≥ 62.5 µM | ≥ 62.5 µM | ≥ 62.5 µM | – | ≥ 62.5 µM | ≥ 62.5 µM | ≥ 62.5 µM | ≥ 62.5 µM | ≥ 62.5 µM | ≥ 62.5 µM | ≥ 62.5 µM | ≥ 62.5 µM | ≥ 62.5 µM | – | COc1ccc(C2=CC(COC(=O)c3ccccc3)COC2=O)cc1 (stereo unspecified) | – | – | – | – |
| ≥ 62.5 µM | ≥ 62.5 µM | ≥ 62.5 µM | ≥ 62.5 µM | – | ≥ 62.5 µM | ≥ 62.5 µM | ≥ 62.5 µM | ≥ 62.5 µM | ≥ 62.5 µM | ≥ 62.5 µM | ≥ 62.5 µM | ≥ 62.5 µM | ≥ 62.5 µM | 5.9 µM | O=C1OCC(COC(=O)c2ccccc2)C=C1c1ccc(Cl)c(Cl)c1 (stereo unspecified) | – | – | – | – |
| ≥ 62.5 µM | ≥ 62.5 µM | ≥ 62.5 µM | ≥ 62.5 µM | – | ≥ 62.5 µM | ≥ 62.5 µM | ≥ 62.5 µM | ≥ 62.5 µM | ≥ 62.5 µM | ≥ 62.5 µM | ≥ 62.5 µM | ≥ 62.5 µM | ≥ 62.5 µM | – | O=C1OCC(COC(=O)c2ccccc2)C=C1c1ccccc1 (stereo unspecified) | – | – | – | – |
| ≥ 62.5 µM | ≥ 62.5 µM | ≥ 62.5 µM | ≥ 62.5 µM | – | ≥ 62.5 µM | ≥ 62.5 µM | ≥ 62.5 µM | ≥ 62.5 µM | ≥ 62.5 µM | ≥ 62.5 µM | ≥ 62.5 µM | ≥ 62.5 µM | ≥ 62.5 µM | – | CC(C)(C)C(=O)OCC1C=C(c2ccc(Br)cc2)C(=O)OC1 (stereo unspecified) | – | – | – | – |
| ≥ 62.5 µM | ≥ 62.5 µM | ≥ 62.5 µM | ≥ 62.5 µM | – | ≥ 62.5 µM | ≥ 62.5 µM | ≥ 62.5 µM | ≥ 62.5 µM | ≥ 62.5 µM | ≥ 62.5 µM | ≥ 62.5 µM | ≥ 62.5 µM | ≥ 62.5 µM | – | CC(=O)OCC1C=C(c2ccc(Cl)cc2)C(=O)OC1 (stereo unspecified) | – | – | – | – |
| ≥ 62.5 µM | ≥ 62.5 µM | ≥ 62.5 µM | ≥ 62.5 µM | – | ≥ 62.5 µM | ≥ 62.5 µM | ≥ 62.5 µM | ≥ 62.5 µM | ≥ 62.5 µM | ≥ 62.5 µM | ≥ 62.5 µM | ≥ 62.5 µM | ≥ 62.5 µM | – | CC(C)(C)C(=O)OCC1C=C(c2cccc(Cl)c2)C(=O)OC1 (stereo unspecified) | – | – | – | – |
| ≥ 62.5 µM | ≥ 62.5 µM | ≥ 62.5 µM | ≥ 62.5 µM | – | ≥ 62.5 µM | ≥ 62.5 µM | ≥ 62.5 µM | ≥ 62.5 µM | ≥ 62.5 µM | ≥ 62.5 µM | ≥ 62.5 µM | ≥ 62.5 µM | ≥ 62.5 µM | – | CC(C)(C)C(=O)OCC1C=C(c2ccc(Cl)cc2)C(=O)OC1 (stereo unspecified) | – | – | – | – |
| ≥ 62.5 µM | ≥ 62.5 µM | ≥ 62.5 µM | ≥ 62.5 µM | – | ≥ 62.5 µM | ≥ 62.5 µM | ≥ 62.5 µM | ≥ 62.5 µM | ≥ 62.5 µM | ≥ 62.5 µM | ≥ 62.5 µM | ≥ 62.5 µM | ≥ 62.5 µM | – | CC(=O)OCC1C=C(c2ccc(Br)cc2)C(=O)OC1 (stereo unspecified) | – | – | – | – |
| ≥ 62.5 µM | ≥ 62.5 µM | ≥ 62.5 µM | ≥ 62.5 µM | 2.45 µM | ≥ 62.5 µM | ≥ 62.5 µM | ≥ 62.5 µM | ≥ 62.5 µM | ≥ 62.5 µM | ≥ 62.5 µM | ≥ 62.5 µM | ≥ 62.5 µM | ≥ 62.5 µM | 7.3 µM | CC(=O)OCC1C=C(c2ccc(Cl)c(Cl)c2)C(=O)OC1 (stereo unspecified) | – | – | – | – |
| ≥ 62.5 µM | ≥ 62.5 µM | ≥ 62.5 µM | ≥ 62.5 µM | – | ≥ 62.5 µM | ≥ 62.5 µM | ≥ 62.5 µM | ≥ 62.5 µM | ≥ 62.5 µM | ≥ 62.5 µM | ≥ 62.5 µM | ≥ 62.5 µM | ≥ 62.5 µM | – | CC(=O)OCC1C=C(c2ccccc2)C(=O)OC1 (stereo unspecified) | – | – | – | – |
| ≥ 62.5 µM | ≥ 62.5 µM | ≥ 62.5 µM | ≥ 62.5 µM | – | ≥ 62.5 µM | ≥ 62.5 µM | ≥ 62.5 µM | ≥ 62.5 µM | ≥ 62.5 µM | ≥ 62.5 µM | ≥ 62.5 µM | ≥ 62.5 µM | ≥ 62.5 µM | – | CC(C)(C)C(=O)OCC1C=C(c2ccccc2)C(=O)OC1 (stereo unspecified) | – | – | – | – |
